Laboratory results as given in ChEMBL document CHEMBL3860038, “Discovery of (R,E)-N-(7-Chloro-1-(1-[4-(dimethylamino)but-2-enoyl]azepan-3-yl)-1H-benzo[d]imidazol-2-yl)-2-methylisonicotinamide (EGF816), a Novel, Potent, and WT Sparing Covalent Inhibitor of Oncogenic (L858R, ex19del) and Resistant (T790M) EGFR Mutants for the Treatment of EGFR Mutant …” (J Med Chem, 2016).
Values after ≈ are worked out from the molar mass of the structure shown.

Key:
[1] = Antitumor activity against human NCI-H1975 cells xenografted in Foxn1 nude mouse assessed as reduction in tumor volume at 20 mg/kg, po qd for 5 days relative to untreated control; format: functional
Summary of the method: (§1)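 Female Foxn1 nude mice, H1975 cells inoculated subcutaneously. Randomized into groups once tumors reached 150−200 mm³, then dosed by oral gavage once daily for 5 days in 0.5% MC/0.5% Tween80 suspension (10 μL/g). Tumor volumes by caliper, (length × width × width)/2. %T/C = 100 × ΔT/ΔC, or % regression = 100 × ΔT/T_initial when ΔT < 0. Body weight recorded daily.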

[2] = Intrinsic clearance in mouse liver microsomes; format: ADME; details: read-out: CLH
[3] = Clearance in balb/c mouse at 5 mg/kg, iv by liquid chromatography-tandem mass spectrometry; format: ADME, organism-based; details: in vivo
Summary of the method: (§2)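 Rodent PK in male balb/c mice and male Wistar rats; plasma drug levels by LC-MS/MS. Mouse oral dosing at 20 mg/kg, with compounds given as a 0.5% methylcellulose/0.5% Tween 80 suspension or as solutions (PEG300/D5W, or ethanol/PEG300 with Solutol or D5W), depending on compound.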

[4] = test system: NCI-H1975; assay: Antitumor activity against human NCI-H1975 cells xenografted in Foxn1 nude mouse assessed as reduction in tumor volume dosed orally once daily for 5 days relative to untreated control; format: functional, organism-based; summary of the method: as §1
[5] = Time duration during which free plasma concentration stays above in-vitro IC50 level in human NCI-H1975 cells xenografted Foxn1 nude mouse at 50 mg/kg, po qd for 5 days; format: ADME, organism-based; details: in vivo, 120 h
Summary of the method: (§3)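 H1975 xenografts in Foxn1 nude mice, oral dosing once daily for 5 days. Plasma sampled after the last dose on day 5, at 30 min, 3 h, 7 h and 24 h. Free drug exposure was compared with in vitro cellular IC50 across the dosing interval.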

[6] = target: Cytochrome P450 2D6 (Homo sapiens, UniProt P10635); assay: Inhibition of CYP2D6 (unknown origin); format: ADME
Sequence of Cytochrome P450 2D6 (P10635 whole entry): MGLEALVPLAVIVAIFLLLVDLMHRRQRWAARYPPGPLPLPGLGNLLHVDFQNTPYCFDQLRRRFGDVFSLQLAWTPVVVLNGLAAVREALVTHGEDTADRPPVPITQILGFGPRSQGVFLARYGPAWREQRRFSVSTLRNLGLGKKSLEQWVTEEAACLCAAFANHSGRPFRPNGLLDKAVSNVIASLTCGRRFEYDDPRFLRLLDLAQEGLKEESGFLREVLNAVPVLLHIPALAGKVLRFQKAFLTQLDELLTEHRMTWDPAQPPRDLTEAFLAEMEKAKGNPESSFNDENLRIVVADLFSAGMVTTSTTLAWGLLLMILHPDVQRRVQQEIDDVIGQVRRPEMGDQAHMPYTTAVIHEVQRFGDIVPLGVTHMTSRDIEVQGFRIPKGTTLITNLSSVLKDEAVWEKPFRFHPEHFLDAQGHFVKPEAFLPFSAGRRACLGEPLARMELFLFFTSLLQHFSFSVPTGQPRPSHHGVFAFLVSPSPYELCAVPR

[7] = Intrinsic clearance in human liver microsomes; format: ADME; details: read-out: CLH
[8] = Antitumor activity against human NCI-H1975 cells xenografted in Foxn1 nude mouse assessed as reduction in tumor volume at 50 mg/kg, po qd for 5 days relative to untreated control; format: functional; summary of the method: as §1
[9] = Time duration during which free plasma concentration stays above in-vitro IC50 level in human NCI-H1975 cells xenografted Foxn1 nude mouse at 20 mg/kg, po qd for 5 days; format: ADME, organism-based; details: in vivo, 120 h; summary of the method: as §3
[10] = target: Epidermal growth factor receptor (Homo sapiens, UniProt P00533, L858R/T790M); assay: Inhibition of EGFR L858R/T790M mutant phosphorylation in human patient derived H1975 cells incubated for 3 hrs by ELISA method; format: cell-based
Sequence of Epidermal growth factor receptor (Homo sapiens, UniProt P00533, L858R/T790M) (P00533 25-1210 T790M/L858R limits assumed): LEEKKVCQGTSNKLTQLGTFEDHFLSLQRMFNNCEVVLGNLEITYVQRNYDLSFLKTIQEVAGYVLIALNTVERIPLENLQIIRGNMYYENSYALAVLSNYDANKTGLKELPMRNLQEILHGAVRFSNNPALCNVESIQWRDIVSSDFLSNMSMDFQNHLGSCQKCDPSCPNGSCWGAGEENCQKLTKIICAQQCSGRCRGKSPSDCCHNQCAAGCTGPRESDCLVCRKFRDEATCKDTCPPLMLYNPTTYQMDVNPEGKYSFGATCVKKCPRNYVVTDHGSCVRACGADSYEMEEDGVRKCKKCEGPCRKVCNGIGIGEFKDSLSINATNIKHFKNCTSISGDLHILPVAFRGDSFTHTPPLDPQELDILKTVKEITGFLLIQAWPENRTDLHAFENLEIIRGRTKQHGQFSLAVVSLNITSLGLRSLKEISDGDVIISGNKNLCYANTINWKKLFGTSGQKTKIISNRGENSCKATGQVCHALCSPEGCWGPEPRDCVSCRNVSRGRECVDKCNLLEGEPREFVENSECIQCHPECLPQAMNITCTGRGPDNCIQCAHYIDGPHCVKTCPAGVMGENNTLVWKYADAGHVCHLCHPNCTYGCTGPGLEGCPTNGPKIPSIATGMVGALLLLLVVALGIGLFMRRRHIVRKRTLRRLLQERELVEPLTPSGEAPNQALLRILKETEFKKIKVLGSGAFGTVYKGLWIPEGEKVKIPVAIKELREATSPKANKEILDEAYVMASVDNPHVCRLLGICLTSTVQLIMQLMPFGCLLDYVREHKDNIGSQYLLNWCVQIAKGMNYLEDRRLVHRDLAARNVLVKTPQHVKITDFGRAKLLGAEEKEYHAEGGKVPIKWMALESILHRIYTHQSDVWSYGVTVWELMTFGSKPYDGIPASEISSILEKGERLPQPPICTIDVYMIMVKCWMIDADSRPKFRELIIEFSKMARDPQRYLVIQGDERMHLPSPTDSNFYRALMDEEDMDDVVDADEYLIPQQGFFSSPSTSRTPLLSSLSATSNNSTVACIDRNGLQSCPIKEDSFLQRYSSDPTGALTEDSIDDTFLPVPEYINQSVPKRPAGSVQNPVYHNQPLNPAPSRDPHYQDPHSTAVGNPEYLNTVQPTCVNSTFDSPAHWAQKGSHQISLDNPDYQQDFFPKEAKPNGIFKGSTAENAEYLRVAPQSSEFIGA

[11] = test system: Mus musculus; assay: Toxicity in human NCI-H1975 cells xenografted Foxn1 nude mouse assessed as change in body weight at 20 mg/kg, po qd for 5 days (reference value: […]); format: organism-based; details: in vivo, 120 h
[12] = Oral bioavailability in balb/c mouse at 20 mg/kg by liquid chromatography-tandem mass spectrometry; format: ADME, organism-based; details: in vivo; summary of the method: as §2
[13] = Inhibition of EGFR E746 to A750 deletion mutant phosphorylation in human patient derived HCC827 cells incubated for 3 hrs by ELISA method; format: cell-based; details: HCC827, 3 h
Summary of the method: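 HCC827 cells plated at 7500/well in 5% FBS/RPMI and left overnight at 37 °C. Then 3 h with a 12-point compound dilution series, no EGF stimulation. Lysed in Triton/protease/phosphatase-inhibitor buffer. Phospho-EGFR (Y1173) read by sandwich ELISA: anti-EGFR capture, anti-phospho-EGFR, anti-rabbit-HRP, chemiluminescence. IC50 from at least duplicates.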

[14] = target: Epidermal growth factor receptor (Homo sapiens, UniProt P00533); assay: Inhibition of wild type EGFR phosphorylation in human HaCaT cells incubated for 3 hrs by ELISA method; format: cell-based
Sequence of Epidermal growth factor receptor (Homo sapiens, UniProt P00533) (P00533 whole entry): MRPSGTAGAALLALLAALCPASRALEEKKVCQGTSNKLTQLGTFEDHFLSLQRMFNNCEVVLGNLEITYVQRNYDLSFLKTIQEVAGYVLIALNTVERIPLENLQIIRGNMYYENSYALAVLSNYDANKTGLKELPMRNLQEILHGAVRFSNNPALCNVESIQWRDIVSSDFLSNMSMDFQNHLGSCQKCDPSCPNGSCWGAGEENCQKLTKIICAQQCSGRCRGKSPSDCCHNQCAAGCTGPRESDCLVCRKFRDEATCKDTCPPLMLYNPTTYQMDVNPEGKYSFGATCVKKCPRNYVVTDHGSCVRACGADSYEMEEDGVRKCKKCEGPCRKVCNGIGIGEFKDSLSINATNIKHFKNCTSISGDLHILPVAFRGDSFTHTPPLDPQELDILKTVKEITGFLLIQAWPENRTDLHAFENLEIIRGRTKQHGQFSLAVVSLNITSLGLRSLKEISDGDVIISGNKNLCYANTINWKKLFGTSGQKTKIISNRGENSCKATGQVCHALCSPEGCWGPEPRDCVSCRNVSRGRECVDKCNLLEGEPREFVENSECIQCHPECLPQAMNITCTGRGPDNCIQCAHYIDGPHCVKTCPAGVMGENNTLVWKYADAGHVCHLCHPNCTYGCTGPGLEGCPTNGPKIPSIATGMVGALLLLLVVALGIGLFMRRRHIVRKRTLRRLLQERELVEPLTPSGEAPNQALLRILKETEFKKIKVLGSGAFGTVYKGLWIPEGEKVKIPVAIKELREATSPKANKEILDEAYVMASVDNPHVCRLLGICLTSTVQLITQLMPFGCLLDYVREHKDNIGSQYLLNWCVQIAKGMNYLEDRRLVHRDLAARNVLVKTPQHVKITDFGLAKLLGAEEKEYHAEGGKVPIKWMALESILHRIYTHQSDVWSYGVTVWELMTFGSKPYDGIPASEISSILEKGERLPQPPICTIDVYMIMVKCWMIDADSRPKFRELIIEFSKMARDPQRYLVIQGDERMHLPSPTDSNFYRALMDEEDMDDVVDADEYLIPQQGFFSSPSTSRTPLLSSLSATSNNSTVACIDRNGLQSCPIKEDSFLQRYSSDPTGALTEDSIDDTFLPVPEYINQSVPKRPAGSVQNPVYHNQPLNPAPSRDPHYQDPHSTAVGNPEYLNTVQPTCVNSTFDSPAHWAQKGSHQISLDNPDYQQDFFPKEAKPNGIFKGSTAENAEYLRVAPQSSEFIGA

[15] = target: Cytochrome P450 3A4 (Homo sapiens, UniProt P08684); assay: Inhibition of CYP3A4 (unknown origin); format: ADME
Sequence of Cytochrome P450 3A4 (P08684 whole entry): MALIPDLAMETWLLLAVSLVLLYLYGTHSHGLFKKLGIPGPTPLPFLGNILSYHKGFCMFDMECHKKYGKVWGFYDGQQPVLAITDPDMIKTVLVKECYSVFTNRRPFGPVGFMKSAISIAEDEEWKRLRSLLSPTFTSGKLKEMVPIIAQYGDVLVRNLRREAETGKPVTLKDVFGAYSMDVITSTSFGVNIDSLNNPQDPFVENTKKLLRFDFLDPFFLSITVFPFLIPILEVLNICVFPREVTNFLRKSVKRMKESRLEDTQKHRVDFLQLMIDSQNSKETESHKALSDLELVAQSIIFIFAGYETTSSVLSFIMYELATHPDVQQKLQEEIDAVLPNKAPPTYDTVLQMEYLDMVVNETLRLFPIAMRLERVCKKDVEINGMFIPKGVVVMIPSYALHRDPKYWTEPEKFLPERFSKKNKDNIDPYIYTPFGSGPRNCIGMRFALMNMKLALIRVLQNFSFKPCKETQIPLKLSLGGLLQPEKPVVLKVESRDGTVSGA

[16] = target: Cytochrome P450 2C9 (Homo sapiens, UniProt P11712); assay: Inhibition of CYP2C9 (unknown origin); format: ADME
Sequence of Cytochrome P450 2C9 (P11712 whole entry): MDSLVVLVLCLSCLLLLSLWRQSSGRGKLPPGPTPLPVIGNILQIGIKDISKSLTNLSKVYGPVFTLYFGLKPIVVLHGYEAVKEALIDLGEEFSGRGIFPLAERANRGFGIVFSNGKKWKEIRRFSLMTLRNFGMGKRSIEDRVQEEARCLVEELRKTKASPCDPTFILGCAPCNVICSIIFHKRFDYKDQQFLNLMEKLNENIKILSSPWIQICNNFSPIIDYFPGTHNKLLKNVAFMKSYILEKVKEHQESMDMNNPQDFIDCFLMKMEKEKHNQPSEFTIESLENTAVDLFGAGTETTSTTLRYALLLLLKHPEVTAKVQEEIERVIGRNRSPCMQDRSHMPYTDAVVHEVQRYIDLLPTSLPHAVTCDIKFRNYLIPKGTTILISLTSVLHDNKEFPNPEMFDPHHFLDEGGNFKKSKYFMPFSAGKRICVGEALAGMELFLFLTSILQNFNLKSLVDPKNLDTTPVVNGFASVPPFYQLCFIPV

[17] = AUC in balb/c mouse at 20 mg/kg, po by liquid chromatography-tandem mass spectrometry; format: ADME, organism-based; details: in vivo; summary of the method: as §2
[18] = Glutathione reactivity assessed as GSH adduct formation incubated for 1 hr using 10 mM glutathione
Summary of the method: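 Compound incubated 1 h with 10 mM glutathione; GSH adduct formation measured.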

[19] = target: Epidermal growth factor receptor (Homo sapiens, UniProt P00533, L858R); assay: Inhibition of EGFR L858R mutant phosphorylation in human patient derived H3255 cells incubated for 3 hrs by ELISA method; format: cell-based
Sequence of Epidermal growth factor receptor (Homo sapiens, UniProt P00533, L858R) (P00533 25-1210 L858R limits assumed): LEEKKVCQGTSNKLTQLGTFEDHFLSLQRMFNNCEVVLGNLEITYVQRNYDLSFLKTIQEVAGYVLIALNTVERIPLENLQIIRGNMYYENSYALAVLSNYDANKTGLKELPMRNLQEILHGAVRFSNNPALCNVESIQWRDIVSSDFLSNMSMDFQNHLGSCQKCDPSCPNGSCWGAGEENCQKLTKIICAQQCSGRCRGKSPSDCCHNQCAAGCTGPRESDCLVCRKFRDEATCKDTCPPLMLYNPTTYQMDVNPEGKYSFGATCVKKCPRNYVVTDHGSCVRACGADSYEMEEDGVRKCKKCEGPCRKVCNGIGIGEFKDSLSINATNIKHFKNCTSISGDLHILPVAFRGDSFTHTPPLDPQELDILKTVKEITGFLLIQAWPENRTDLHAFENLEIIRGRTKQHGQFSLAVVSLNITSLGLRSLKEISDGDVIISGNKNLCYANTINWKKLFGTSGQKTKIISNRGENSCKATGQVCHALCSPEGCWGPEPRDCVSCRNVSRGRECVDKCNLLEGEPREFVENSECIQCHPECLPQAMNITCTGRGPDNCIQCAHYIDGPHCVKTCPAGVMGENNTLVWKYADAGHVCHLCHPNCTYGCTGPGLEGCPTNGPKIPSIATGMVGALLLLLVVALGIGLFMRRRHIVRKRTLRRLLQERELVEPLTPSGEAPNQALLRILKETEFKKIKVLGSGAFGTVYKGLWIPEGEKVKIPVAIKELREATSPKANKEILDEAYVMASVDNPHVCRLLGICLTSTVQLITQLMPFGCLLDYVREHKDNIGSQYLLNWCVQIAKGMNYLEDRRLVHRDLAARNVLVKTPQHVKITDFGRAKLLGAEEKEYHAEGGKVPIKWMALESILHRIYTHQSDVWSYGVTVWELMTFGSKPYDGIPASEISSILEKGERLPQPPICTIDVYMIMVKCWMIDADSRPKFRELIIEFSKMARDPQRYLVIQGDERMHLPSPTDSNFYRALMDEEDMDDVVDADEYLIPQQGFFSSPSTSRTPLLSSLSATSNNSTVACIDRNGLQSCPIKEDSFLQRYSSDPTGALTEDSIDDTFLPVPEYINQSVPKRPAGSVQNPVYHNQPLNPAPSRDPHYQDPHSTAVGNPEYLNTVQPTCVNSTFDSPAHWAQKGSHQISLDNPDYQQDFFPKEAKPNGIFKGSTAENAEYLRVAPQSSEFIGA

[20] = Aqueous solubility of the compound at pH 6.8; format: physicochemical
[21] = test system: Mus musculus; assay: Toxicity in human NCI-H1975 cells xenografted Foxn1 nude mouse assessed as change in body weight at 50 mg/kg, po qd for 5 days (reference value: […]); format: organism-based; details: in vivo, 120 h
[22] = AUC in dog at 10 mg/kg, po by liquid chromatography-tandem mass spectrometry; format: ADME, organism-based, Canis lupus familiaris; details: in vivo
[23] = Cmax in dog at 10 mg/kg, po by liquid chromatography-tandem mass spectrometry; format: ADME, organism-based, Canis lupus familiaris; design: dose 10 mg/kg, route oral; details: in vivo
[24] = Oral bioavailability in dog at 10 mg/kg by liquid chromatography-tandem mass spectrometry; format: ADME, organism-based, Canis lupus familiaris; details: in vivo
[25] = Volume of distribution at steady state in dog at 1 mg/kg, iv by liquid chromatography-tandem mass spectrometry; format: ADME, organism-based, Canis lupus familiaris; details: in vivo, read-out: Vdss
[26] = AUC in dog at 1 mg/kg, iv by liquid chromatography-tandem mass spectrometry; format: ADME, organism-based, Canis lupus familiaris; details: in vivo
[27] = Tmax in dog at 10 mg/kg, po by liquid chromatography-tandem mass spectrometry; format: ADME, organism-based, Canis lupus familiaris; details: in vivo
[28] = Clearance in dog at 1 mg/kg, iv by liquid chromatography-tandem mass spectrometry; format: ADME, organism-based, Canis lupus familiaris; details: in vivo
[29] = Mean residence time in dog at 1 mg/kg, iv by liquid chromatography-tandem mass spectrometry; format: ADME, organism-based, Canis lupus familiaris; details: in vivo

## Cc1cccc2nc(NC(=O)c3ccnc(C(F)(F)F)c3)n([C@@H]3CCCCN(C(=O)/C=C/CN(C)C)C3)c12
[1]
  T/C: -31%
[2]
  microsomal CLint: 96 µL/min/mg
[3]
  clearance: 62.5 mL/min/kg
[4]
  Activity: Dose-dependent effect
[5]
  Time: <= 14 hr
[6]
  IC50: 6100 nM
[7]
  microsomal CLint: 71 µL/min/mg
[8]
  T/C: -64%
[9]
  Time: <= 14 hr
[10]
  IC50: 1.51 nM
[11]
  Activity: -0.3%
[12]
  bioavailability: 27%
[13]
  IC50: 1.48 nM
[14]
  IC50: 72 nM
[15]
  IC50: > 25000 nM
[16]
  IC50: > 25000 nM
[17]
  AUC: 2.84 µM·h
[18]
  Drug metabolism: < 5%
[19]
  IC50: 2.65 nM
[20]
  solubility: 12.7 µM (≈ 6.71 µg/mL)
[21]
  Activity: -3.5%

## Cc1cc(C(=O)Nc2nc3cccc(Cl)c3n2[C@@H]2CCCCN(C(=O)/C=C/CN(C)C)C2)ccn1.Cl
[22]
  AUC: 5.23 µM·h
[23]
  Cmax: 435 nM
[24]
  bioavailability: 67%
[25]
  Vd: 35.2 L/kg
[26]
  AUC: 0.783 µM·h
[27]
  Tmax: 2.3 h
[28]
  clearance: 43.7 mL/min/kg
[29]
  MRT: 13.8 h
